The source made the active and inactive calls. The rule behind the calls is not given here.
Legend:
Rattus norvegicus [1] = species: Rattus norvegicus; experiment: The mean responses per minute during the 2.5 min extinction session in the stimulus-generation studies was calculated at dose 0.7 mg / kg; assay type: functional
Method in brief: (§1)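 Rats were trained on a two-lever drug-versus-saline discrimination (0.2 mg/kg ip training dose, VI 15-s, food reward). Challenge doses were given ip 15 min before a 2.5-min extinction test, in random order, to groups of 3–6 rats, with at least three training sessions between tests. Response rate is responses per minute over the extinction session.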

Rattus norvegicus [2] = species: Rattus norvegicus; experiment: The number of animals responding per number of animals receiving the drug(3/4) in the stimulus-generation studies was calculated at dose 0.4 mg / kg; assay type: functional
Method in brief: (§2)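 Male Sprague-Dawley rats were trained to discriminate 0.2 mg/kg ip training drug from saline (two levers, VI 15-s, milk reward). Test doses were given ip 15 min pre-session in random order to groups of 3–6. In the 2.5-min extinction session, rats making fewer than five total responses were counted as disrupted. N is animals responding over animals dosed.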

Rattus norvegicus [3] = species: Rattus norvegicus; experiment: The compound was tested for effective dose ( ED 50) against stimulus generation with rats trained to discriminate (R) (-)-DOB from saline.; assay type: functional
Method in brief: (§3)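 Male Sprague-Dawley rats (n = 6) on a two-lever operant task for sweetened milk, VI 15-s schedule. Trained to discriminate 0.2 mg/kg ip training drug from 1.0 mL/kg 0.9% saline, 15 min pre-session. Test doses were given ip in random order to groups of 3–6, with 15-min pretreatment and a 2.5-min extinction session. ED50 was calculated from dose-response data.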

Rattus norvegicus [4] = species: Rattus norvegicus; experiment: The mean responses per minute during the 2.5 min extinction session in the stimulus-generation studies was calculated at dose 1.1 mg / kg; assay type: functional; method in brief: as §1
Rattus norvegicus [5] = species: Rattus norvegicus; experiment: The number of responses made on the (R)(-)-DOB appropriate level, generation studies was calculated at dose 1.1 mg / kg; assay type: functional
Method in brief: (§4)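 Male Sprague-Dawley rats (n = 6) were trained on a two-lever operant task for sweetened-milk reward to discriminate 0.2 mg/kg (R)-(-)-DOB-HCl ip from 1.0 mL/kg 0.9% saline, with a VI 15-s schedule and 15-min sessions. Test doses were given ip 15 min before a 2.5-min extinction session, in random order, to groups of 3-6 rats. Read-out was % drug-lever responses; fewer than five total responses counted as disrupted.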

Rattus norvegicus [6] = species: Rattus norvegicus; experiment: The number of animals responding per number of animals receiving the drug(3/3) in the stimulus-generation studies was calculated at dose 0.2 mg / kg; assay type: functional; method in brief: as §2
Rattus norvegicus [7] = species: Rattus norvegicus; experiment: The number of responses made on the (R)(-)-DOB appropriate level, generation studies was calculated at dose 0.7 mg / kg; assay type: functional; method in brief: as §4
Rattus norvegicus [8] = species: Rattus norvegicus; experiment: The number of responses made on the (R)(-)-DOB appropriate level, generation studies was calculated at dose 0.4 mg / kg; assay type: functional; method in brief: as §4
Rattus norvegicus [9] = species: Rattus norvegicus; experiment: The number of animals responding per number of animals receiving the drug(3/3) in the stimulus-generation studies was calculated at dose 0.7 mg / kg; assay type: functional; method in brief: as §2
Rattus norvegicus [10] = species: Rattus norvegicus; experiment: The number of responses made on the (R)(-)-DOB appropriate level, generation studies was calculated at dose 0.2 mg / kg; assay type: functional; method in brief: as §4
Rattus norvegicus [11] = species: Rattus norvegicus; experiment: The mean responses per minute during the 2.5 min extinction session in the stimulus-generation studies was calculated at dose 0.4 mg / kg; assay type: functional; method in brief: as §1
Rattus norvegicus [12] = species: Rattus norvegicus; experiment: The number of animals responding per number of animals receiving the drug(4/4) in the stimulus-generation studies was calculated at dose 1.1 mg / kg; assay type: functional; method in brief: as §2
Rattus norvegicus [13] = species: Rattus norvegicus; experiment: The mean responses per minute during the 2.5 min extinction session in the stimulus-generation studies was calculated at dose 0.2 mg / kg; assay type: functional; method in brief: as §1
Rattus norvegicus [14] = experiment: The number of animals responding per number of animals receiving the drug (5/5)in the stimulus-generation studies was calculated at dose 1.3 mg/kg; assay type: functional; method in brief: as §2
Rattus norvegicus [15] = experiment: The mean responses per minute during the 2.5 min extinction session in the stimulus-generation studies was calculated at dose 0.3 mg/kg; assay type: functional; method in brief: as §1
Rattus norvegicus [16] = experiment: The number of responses made on the (R)(-)-DOB appropriate lever, generation studies was calculated at dose 1.0 mg/kg; assay type: functional; method in brief: as §4
Rattus norvegicus [17] = experiment: The number of animals responding per number of animals receiving the drug (3/3) in the stimulus-generation studies was calculated at dose 0.3 mg/kg; assay type: functional; method in brief: as §2
Rattus norvegicus [18] = experiment: The number of animals responding per number of animals receiving the drug (3/3)in the stimulus-generation studies was calculated at dose 1.0 mg/kg; assay type: functional; method in brief: as §2
Rattus norvegicus [19] = experiment: The mean responses per minute during the 2.5 min extinction session in the stimulus-generation studies was calculated at dose 1.2 mg/kg; assay type: functional; method in brief: as §1
Rattus norvegicus [20] = experiment: The number of responses made on the (R)(-)-DOB appropriate lever, generation studies was calculated at dose 1.2 mg/kg; assay type: functional; method in brief: as §4
[21] = molecular target: T1, Serotonin 2 (5-HT2) receptor (Rattus norvegicus, UniProt P30994+P08909+P14842); experiment: Affinity towards [3H]- DOB -labeled 5-hydroxytryptamine 2 receptor sites in rat cortical homogenates
Rattus norvegicus [22] = experiment: The number of animals responding per number of animals receiving the drug (4/4)in the stimulus-generation studies was calculated at dose 0.6 mg/kg; assay type: functional; method in brief: as §2
Rattus norvegicus [23] = experiment: The mean responses per minute during the 2.5 min extinction session in the stimulus-generation studies was calculated at dose 1.3 mg/kg; assay type: functional; method in brief: as §1
[24] = molecular target: T1, Serotonin 2 (5-HT2) receptor; experiment: Affinity towards [3H]- ketanserin-labeled 5-hydroxytryptamine 2 receptor sites in rat cortical homogenates
Method in brief: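 Label was 0.4 nM [3H]ketanserin, with 11 competitor concentrations run in triplicate and nonspecific binding defined by 1 μM cinanserin. Bound ligand was filtered onto glass fibre and counted by scintillation. IC50 came from nonlinear regression; Ki = IC50/(1+[D]/KD).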

Rattus norvegicus [25] = experiment: The mean responses per minute during the 2.5 min extinction session in the stimulus-generation studies was calculated at dose 0.6 mg/kg; assay type: functional; method in brief: as §1
Rattus norvegicus [26] = experiment: The number of animals responding per number of animals receiving the drug(3/4) in the stimulus-generation studies was calculated at dose 1.2 mg/kg; assay type: functional; method in brief: as §2
Rattus norvegicus [27] = experiment: The number of responses made on the (R)(-)-DOB appropriate lever, generation studies was calculated at dose 0.3 mg/kg; assay type: functional; method in brief: as §4
Rattus norvegicus [28] = experiment: The number of responses made on the (R)(-)-DOB appropriate lever, generation studies was calculated at dose 1.5 mg/kg; NR means not responding; assay type: functional, organism-based; design: dose 1.5 mg/kg; method in brief: as §4
Rattus norvegicus [29] = experiment: The mean responses per minute during the 2.5 min extinction session in the stimulus-generation studies was calculated at dose 1.0 mg/kg; assay type: functional; method in brief: as §1
Rattus norvegicus [30] = experiment: The number of animals responding per number of animals receiving the drug (2/6)in the stimulus-generation studies was calculated at dose 1.5 mg/kg; assay type: functional; method in brief: as §2
Rattus norvegicus [31] = experiment: The number of responses made on the (R)(-)-DOB appropriate lever, generation studies was calculated at dose 1.4 mg/kg; NR means not responding; assay type: functional, organism-based; design: dose 1.4 mg/kg; method in brief: as §4
Rattus norvegicus [32] = experiment: The number of responses made on the (R)(-)-DOB appropriate lever, generation studies was calculated at dose 0.6 mg/kg; assay type: functional; method in brief: as §4
Rattus norvegicus [33] = species: Rattus norvegicus; experiment: The compound was tested for effective dose ( ED 50) against stimulus generation with rats trained to discriminate (R) (-)-DOB from saline; assay type: functional; method in brief: as §3
Rattus norvegicus [34] = experiment: The number of animals responding per number of animals receiving the drug(2/6) in the stimulus-generation studies was calculated at dose 1.4 mg/kg; assay type: functional; method in brief: as §2
Rattus norvegicus [35] = experiment: The number of responses made on the (R)(-)-DOB appropriate lever, generation studies was calculated at dose 1.3 mg/kg; assay type: functional; method in brief: as §4

In the case of `COc1cc(C[C@H](C)N)c(OC)cc1Br`, the Response rate (Rattus norvegicus [1]) was 10.8, the “No. of animals responding/animals receiving drug” value (Rattus norvegicus [2]) was 3 and the ED50 (Rattus norvegicus [3]) was 0.56 mg/kg. For the same molecule, the Response rate (Rattus norvegicus [4]) was 10.8, the Responding (Rattus norvegicus [5]) was 82% and the “No. of animals responding/animals receiving drug” value (Rattus norvegicus [6]) was 3. The Responding (Rattus norvegicus [7]) was 63%, the Responding (Rattus norvegicus [8]) was 48% and the “No. of animals responding/animals receiving drug” value (Rattus norvegicus [9]) was 3. The Responding (Rattus norvegicus [10]) was 3%, the Response rate (Rattus norvegicus [11]) was 10.5 and the “No. of animals responding/animals receiving drug” value (Rattus norvegicus [12]) was 4. It also gave a Response rate (Rattus norvegicus [13]) of 12.
`CNC(C)Cc1cc(OC)c(Br)cc1OC` (stereo not given) was tested, and the “No. of animals responding/animals receiving drug” value (Rattus norvegicus [14]) was 5, the Response rate (Rattus norvegicus [15]) was 11.6 and the Responding (Rattus norvegicus [16]) was 50%. For the same molecule, the “No. of animals responding/animals receiving drug” value (Rattus norvegicus [17]) was 3, the “No. of animals responding/animals receiving drug” value (Rattus norvegicus [18]) was 3 and the Response rate (Rattus norvegicus [19]) was 13.3. For the same molecule, the Responding (Rattus norvegicus [20]) was 70%, the Ki [21] was 7.7 nM and the “No. of animals responding/animals receiving drug” value (Rattus norvegicus [22]) was 4. For the same molecule, the Response rate (Rattus norvegicus [23]) was 8, the Ki [24] was 79 nM and the Response rate (Rattus norvegicus [25]) was 13.6. For the same molecule, the “No. of animals responding/animals receiving drug” value (Rattus norvegicus [26]) was 3, the Responding (Rattus norvegicus [27]) was 12% and the Responding (Rattus norvegicus [28]) was “inactive”. The Response rate (Rattus norvegicus [29]) was 12, the “No. of animals responding/animals receiving drug” value (Rattus norvegicus [30]) was 2 and the Responding (Rattus norvegicus [31]) was “inactive”. For the same molecule, the Responding (Rattus norvegicus [32]) was 28%, the ED50 (Rattus norvegicus [33]) was 0.82 mg/kg and the “No. of animals responding/animals receiving drug” value (Rattus norvegicus [34]) was 2. For the same molecule, the Responding (Rattus norvegicus [35]) was 82%.

Reference: ChEMBL document CHEMBL1123747, “N-methyl derivatives of the 5-HT2 agonist 1-(4-bromo-2,5-dimethoxyphenyl)-2-aminopropane” (J Med Chem, 1987)
